Data set [1] is described as follows: Partition coefficient, log P of the compound. Format: physicochemical. The conditions noted are these: octanol/water. Summed up:
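Partition coefficient measured for the HPLC-purified [18F]-radiolabelled ligands at pH 7.4. Reported as log P.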

Data set [2] in a line: Drug level in mouse brain after 2 mins. It counts as ADME, tissue-based. The conditions noted are these: read-out: Drug uptake. Summed up:
(§1)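 [18F]-labelled ligands, HPLC-purified to >97% radiochemical purity, given by injection to normal mice. Brain radioactivity measured at 2 min, 2 h and 3 h after injection. Expressed as % injected dose per gram of tissue.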

A short description of data set [3]: Drug level in mouse brain after 2 hrs. The conditions noted are these: read-out: Drug uptake. Format: ADME, tissue-based. Put shortly: as §1
Data set [4] can be described thus: Drug level in mouse brain after 3 hrs. It counts as ADME, tissue-based. Conditions: read-out: Drug uptake. Put shortly: as §1
Data set [5] has as its target T1, Amyloid-beta precursor protein (Homo sapiens, UniProt P05067). The experiment in a line: Displacement of [125I]IMPY from beta-amyloid plaques in AD patient brain. Put shortly: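 Competition binding against the radioligand [125I]IMPY (6-iodo-2-(4'-dimethylamino-)phenylimidazo[1,2-a]pyridine). Tissue: homogenates of postmortem AD brain. Reported as Ki.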
On the technique in general: In a radioligand displacement assay an active substance lowers the binding of a labelled ligand.

For data set [6], the target named is T1, Amyloid-beta precursor protein. The experiment in a line: Binding affinity to beta-amyloid in gray matter of AD patent brain. Format: tissue-based. Conditions: tested as the 18F-labelled form.

The logP is the decadic logarithm of the partition coefficient of the neutral form, usually between octanol and water. Lower therefore signals lower lipophilicity. One may read the Ki as a dissociation constant, usually derived from enzyme kinetics or from competition with a known ligand. A lower Ki goes with tighter binding.

Each structure is given as a SMILES string. Active and inactive are the calls of the source. No cut-off for these calls is given here.

T1 sequence (P05067 whole entry): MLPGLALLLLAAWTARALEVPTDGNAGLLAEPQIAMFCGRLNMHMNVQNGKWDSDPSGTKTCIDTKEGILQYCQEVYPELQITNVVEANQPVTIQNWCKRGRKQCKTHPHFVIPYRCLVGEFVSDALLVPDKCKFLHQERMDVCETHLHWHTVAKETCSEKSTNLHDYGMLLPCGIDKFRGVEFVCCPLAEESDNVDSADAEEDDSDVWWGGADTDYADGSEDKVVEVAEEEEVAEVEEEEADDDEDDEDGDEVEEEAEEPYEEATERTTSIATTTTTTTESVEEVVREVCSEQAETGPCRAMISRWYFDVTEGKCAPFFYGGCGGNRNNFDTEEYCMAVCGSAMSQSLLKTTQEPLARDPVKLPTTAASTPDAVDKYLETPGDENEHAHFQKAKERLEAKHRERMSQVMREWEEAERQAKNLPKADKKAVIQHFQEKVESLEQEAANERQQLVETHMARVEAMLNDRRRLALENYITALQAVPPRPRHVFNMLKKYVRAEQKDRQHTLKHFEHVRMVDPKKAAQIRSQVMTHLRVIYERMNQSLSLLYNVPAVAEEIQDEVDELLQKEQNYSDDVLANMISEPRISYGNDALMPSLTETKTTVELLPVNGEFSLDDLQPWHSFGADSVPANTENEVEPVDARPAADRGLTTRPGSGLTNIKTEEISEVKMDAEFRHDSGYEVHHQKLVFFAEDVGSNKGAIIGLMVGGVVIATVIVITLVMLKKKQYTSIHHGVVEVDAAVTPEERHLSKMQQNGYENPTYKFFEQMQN

Take `[18F]CCOCCOCCOc1ccc(C#Cc2ccc3c(c2)CCN3)cc1`: in data set [1], the logP came out at 2.95. Besides, the tissue uptake at 2 min in data set [2] came out at 4.5 %ID/g. Also, the tissue uptake at 2 h in data set [3] came out at 1.71 %ID/g.
Turning to `[18F]CCOCCOCCOc1ccc(C#Cc2ccc3[nH]ccc3c2)cc1`, the tissue uptake at 3 h in data set [4] came to 2.1 %ID/g. This compound returned a logP in data set [1] of 2.56. In data set [2], the tissue uptake at 2 min is 2.43 %ID/g.
The compound `FCCOCCOCCOc1ccc(C#Cc2ccc3c(c2)CCN3)cc1` displayed a Ki in data set [5] of 4 nM. Further, in data set [6], the result was Active.
With `FCCOCCOCCOc1ccc(C#Cc2ccc3[nH]ccc3c2)cc1`, affinity in data set [5] was put at a Ki of 1.5 nM. In data set [6], the outcome was Active.
